Screens deposited in PubChem by several laboratories.
This is a sample that favours compounds with a hit; in the whole collection about 4.6% have one here.
FAS-TE inh = FAS thioesterase domain inhibitors, primary screen, biochemical, fluorescence intensity, uHTS | hit rate 0.67% among 360,000 | inhibition, % at 15 µM | recombinant FAS-TE, OMFH fluorogenic substrate, fluorescence endpoint | Fatty acid synthase (Homo sapiens), P49327;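 active = compounds whose normalised, plate-corrected inhibition of enzyme fluorescence in the single-dose primary screen is 50% or more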;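 note: 0% = DMSO with enzyme and 100% = substrate without enzyme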
M18AAP inhibitor = PfM18AAP inhibitors, malaria aminopeptidase, primary screen, biochemical, QFRET, recombinant enzyme; AID 1822, 2009; hit rate 1.2% among 290,000; H-Glu-NHMec fluorogenic cleavage; inhibition, % at 7.35 µM;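 active = inhibition above the campaign mean inhibition over all tested compounds plus 3 SD, cut at about 28% in these data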;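 note: 0% = plate median of test compound wells and 100% = 2 mM ZnCl2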
ALR inh = inhibitors of human ALR sulfhydryl oxidase, primary screen, biochemical, H2O2 detection, HRP-luminol luminescence, single point | inhibition, % (no concentration beside the values) | purified ALR, DTT oxidation | hit rate 3.8% among 290,000;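 active = mean replicate inhibition above about 79%, with every replicate also reaching it, limit read from the data; inconclusive = only one of the two criteria met; inactive = mean below limit and not every replicate reaching it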
Target sequence (P55789 whole entry, looked up): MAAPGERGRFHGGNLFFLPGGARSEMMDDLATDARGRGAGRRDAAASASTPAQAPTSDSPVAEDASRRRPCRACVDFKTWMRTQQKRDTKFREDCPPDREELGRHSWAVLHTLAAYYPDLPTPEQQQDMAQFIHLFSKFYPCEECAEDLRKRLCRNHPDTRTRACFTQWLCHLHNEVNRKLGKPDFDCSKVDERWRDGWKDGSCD
Rtt109 HAT inh = inhibitors of C. albicans Rtt109/Vps75 HAT, primary screen, biochemical, ThioGlo CoA-SH fluorescence, plate reader | hit rate 0.16% among 330,000 | purified Rtt109/Vps75, 4 h | Histone acetyltransferase RTT109 (Candida albicans (strain SC5314 / ATCC MYA-2876)), … | inhibition, % at 34.9 µM | AID 540336, 2011;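 active = inhibition of at least 50% in every replicate; inconclusive = best replicate reaches 50% inhibition but some replicates fall short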
HDAC3 inhib = HDAC3 deacetylase inhibitors, primary screen, biochemical, fluorescence, cell-free homogeneous | hit rate 0.15% among 320,000 | recombinant HDAC3, fluorogenic peptide/trypsin coupled | inhibition, % at 8.3 µM; in the data active = inhibition above about 26%, passing the limit was not always enough; inconclusive = no clear call, values can overlap the other calls
Target sequence (O15379 whole entry, looked up): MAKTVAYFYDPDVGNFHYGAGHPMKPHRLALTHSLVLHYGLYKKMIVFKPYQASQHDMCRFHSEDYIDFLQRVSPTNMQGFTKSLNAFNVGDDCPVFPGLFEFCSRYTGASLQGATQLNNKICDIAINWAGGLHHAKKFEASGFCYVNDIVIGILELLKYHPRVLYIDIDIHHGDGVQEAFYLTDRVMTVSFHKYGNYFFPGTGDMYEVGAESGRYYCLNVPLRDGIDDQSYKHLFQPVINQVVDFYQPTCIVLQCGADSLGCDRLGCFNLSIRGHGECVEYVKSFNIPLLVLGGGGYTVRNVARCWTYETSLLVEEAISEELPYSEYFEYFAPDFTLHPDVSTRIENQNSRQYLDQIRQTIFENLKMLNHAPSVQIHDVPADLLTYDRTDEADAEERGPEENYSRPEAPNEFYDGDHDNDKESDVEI
UCH37 DUB inh = inhibitors of human UCH37 deubiquitinase, primary screen, biochemical, Ub-AMC cleavage, fluorescence; Ubiquitin carboxyl-terminal hydrolase isozyme L5 (Homo sapiens), Q9Y5K5; purified proteasome/UCH37; inhibition, % (test concentration not listed); hit rate 0.33% among 330,000; AID 588478, 2011;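 active = mean inhibition over replicate wells above about 20%, limit read from the data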;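 note: 0% = compound-free wells with enzyme and 100% = wells lacking proteasome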
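Signal – fluorescence, ex 355 nm, em 460 nm · System – Proteasome-bound UCH37 · Input – 0.15 nM proteasome as dispensed · Timing – 30 min preincubation with enzyme, 25 min cleavage at room temperature · Read-out basis – percent inhibition of cleavage signal versus uninhibited and no-proteasome wells · Medium – Tris-HCl pH 7.4 with ATP-MgCl2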
Starred values were filed as active, the others as inactive.

For Nc1c(C(=O)c2ccccc2)oc2ccc([N+](=O)[O-])cc12 the results were FAS-TE inh 6.2, M18AAP inhibitor -9.5, ALR inh -0.7, Rtt109 HAT inh 55.3*, HDAC3 inhib 6.1 and UCH37 DUB inh 7.1.
Screening NNc1nc(-c2ccccc2)cc(-c2ccccc2)n1 returned FAS-TE inh -6.8, M18AAP inhibitor 12.4, ALR inh -12.1, Rtt109 HAT inh -2.3, HDAC3 inhib -1.4 and UCH37 DUB inh 1.6.
Cc1ccc(-c2nc(-c3ccccn3)sc2CC(=O)O)cc1 was read as FAS-TE inh -4.4, M18AAP inhibitor -11.7, ALR inh 99.4*, Rtt109 HAT inh 2.1 and UCH37 DUB inh -4.7.
Cc1cccc(-n2c(C)cc(C=NNC(N)=S)c2C)c1 was read as UCH37 DUB inh -15.6.
For Clc1ccc2nc(N3CCCCC3)[nH]c2c1 the results were FAS-TE inh -3.4, M18AAP inhibitor -10.0, ALR inh 98.5*, Rtt109 HAT inh -9.5, HDAC3 inhib 3.8 and UCH37 DUB inh 5.6.
For O=S(=O)(c1cccc(-c2csc(-c3ccccc3)n2)c1)N1CCOCC1 the results were FAS-TE inh 30.9, M18AAP inhibitor -8.1, ALR inh 98.2*, Rtt109 HAT inh 2.2, HDAC3 inhib 4.5 and UCH37 DUB inh 1.6.
COC(=O)c1cn(NC(=O)C2CCC(C)CC2)c(=O)c2ccccc12 (stereo unspecified) was read as FAS-TE inh 7.9, M18AAP inhibitor -0.6, ALR inh -2.4, Rtt109 HAT inh -13.2, HDAC3 inhib -2.2 and UCH37 DUB inh -0.6.
For Cc1ccc(-c2nc(CS(=O)(=O)CC(=O)NC3CCCCC3C)c(C)o2)cc1 (stereo unspecified) the results were FAS-TE inh -1.1, M18AAP inhibitor -12.3, ALR inh 17.8, Rtt109 HAT inh -4.7, HDAC3 inhib -1.3 and UCH37 DUB inh 3.3.
O=C1N=NC(=O)N1c1ccccc1 was read as FAS-TE inh 1.5, M18AAP inhibitor -0.1, ALR inh 87.5*, Rtt109 HAT inh 0.2, HDAC3 inhib -6.7 and UCH37 DUB inh 0.7.
CC(CC(C)C)=NNc1ccc([N+](=O)[O-])cc1[N+](=O)[O-] was read as UCH37 DUB inh 4.6.
For COc1ccc(CC(C)=NNC(=O)c2ccc(C)cc2C)cc1 the results were UCH37 DUB inh 1.8.
O=C(O)CCCCCn1c(SCC(=O)c2ccc(O)c(O)c2)nc2ccsc2c1=O was read as FAS-TE inh -6.7, M18AAP inhibitor 47.3*, ALR inh 99.3*, Rtt109 HAT inh 6.7, HDAC3 inhib 1.7 and UCH37 DUB inh 11.1.
For CN(C)C=Nc1c(C#N)cnn1-c1nc2ccccc2s1 the results were UCH37 DUB inh 0.7.
Screening Cc1nnc(N/N=C/c2c[nH]c3ccccc23)[nH]c1=O returned FAS-TE inh -7.5, M18AAP inhibitor 29.4*, ALR inh 68.2, Rtt109 HAT inh 17.8 and HDAC3 inhib 11.8.
CC(=O)Nc1ccc(S(=O)(=O)Nc2ncccn2)cc1 was read as FAS-TE inh -6.9, M18AAP inhibitor 0.6, ALR inh -2.6, Rtt109 HAT inh -9.7, HDAC3 inhib -4.5 and UCH37 DUB inh 2.3.
Cc1ccccc1COc1cccc(C=NNC(=O)c2nnn(-c3nonc3N)c2C)c1 was read as UCH37 DUB inh 4.7.
`COc1cccc(C(=O)N2CCSC2=S)c1` gave FAS-TE inh -4.5, M18AAP inhibitor -5.9, ALR inh 7.7, Rtt109 HAT inh 0.2, HDAC3 inhib 36.8* and UCH37 DUB inh -2.3.
Cc1cc(O)c(C=NNc2cccc(Cl)c2)c(=O)o1 was read as UCH37 DUB inh 8.1.
Screening CC1CCN(Cc2c(C(=O)NN=Cc3cccc(Cl)c3)nnn2-c2nonc2N)CC1 returned UCH37 DUB inh 4.4.
Screening CCOC(=O)NN=C/C=C/c1ccccc1[N+](=O)[O-] returned UCH37 DUB inh 4.2.
For COc1ccc(C(=O)NNC(=S)NC(=O)c2ccco2)cc1 the results were FAS-TE inh -5.8, M18AAP inhibitor 9.7, ALR inh 30.9, Rtt109 HAT inh 19.3, HDAC3 inhib 4.3 and UCH37 DUB inh 6.3.
`CN(C)c1ccc(CC2C(=O)Nc3ccccc32)cc1` (stereo unspecified) gave FAS-TE inh -0.6, M18AAP inhibitor 31.3*, ALR inh 98.5*, Rtt109 HAT inh 1.8, HDAC3 inhib -0.7 and UCH37 DUB inh 7.3.
O=C(O)C1CCCCC1C(=O)Nc1ccccc1Nc1ccccc1 (stereo unspecified) was read as FAS-TE inh -3.5, M18AAP inhibitor -0.2, ALR inh 99.2*, Rtt109 HAT inh -4.2, HDAC3 inhib -3.8 and UCH37 DUB inh 0.7.
`COC(=O)C/C=C/[C@@H](C)[C@@H](C=NO[C@@H](C)c1cn([C@H](CO)Cc2ccccc2)nn1)NS(=O)(=O)c1ccc(C)cc1` gave UCH37 DUB inh 2.9.
Screening N#CCC(=O)NN=Cc1cn(Cc2ccc(Cl)cc2Cl)c2ccccc12 returned UCH37 DUB inh 4.3.
Screening CC(=O)Nc1ccc(NC(=O)CSc2nnc(C)c(=O)n2N)cc1 returned FAS-TE inh -7.7, M18AAP inhibitor -8.7, ALR inh 97.7*, Rtt109 HAT inh -0.3, HDAC3 inhib -1.6 and UCH37 DUB inh 4.1.
For Cc1ccc(C(=O)N2CCCC(Nc3ccc(C(C)C)cc3)C2)cn1 (stereo unspecified) the results were FAS-TE inh -5.3, M18AAP inhibitor -4.2, ALR inh 64.6, Rtt109 HAT inh 3.8 and UCH37 DUB inh 2.0.
`Cc1ccc(OC(C)C(=O)Nc2ncc(Cl)cc2Cl)c([N+](=O)[O-])n1` (stereo unspecified) gave FAS-TE inh 16.1, ALR inh -3.7, Rtt109 HAT inh -3.0, HDAC3 inhib 0.1 and UCH37 DUB inh -25.9.
Screening Cc1cc(Nc2ccc(N(C)C)cc2)n2ncnc2n1 returned FAS-TE inh -8.0, M18AAP inhibitor -0.2, ALR inh 98.2*, Rtt109 HAT inh -0.3, HDAC3 inhib 5.4 and UCH37 DUB inh 4.7.
Screening S=C(c1ccc(-c2ccc(Cl)cc2Cl)o1)N1CCCC1 returned FAS-TE inh 21.4, M18AAP inhibitor -3.7, ALR inh 95.8*, HDAC3 inhib 2.8 and UCH37 DUB inh 5.3.
Screening O=C(NNC(=O)c1cc2ccccc2cc1O)c1cccs1 returned FAS-TE inh 8.1, M18AAP inhibitor 29.0*, ALR inh -7.0, Rtt109 HAT inh 1.1, HDAC3 inhib -1.2 and UCH37 DUB inh 0.3.
